From ChEMBL document CHEMBL3352171, “Synthesis and biological evaluation of andrographolide analogues as anti-cancer agents” (Eur J Med Chem, 2014) come the findings set out here.

Series [1] in a line: Binding affinity to GC-28 DNA (unknown origin) minor groove by DAPI staining based spectrophotometry. The essentials:
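DAPI–DNA complex fluorescence read at 460 nm emission band; test compound added to the preformed complex and loss of fluorescence followed.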

The test system of series [2] is HEK293. In words: Induction of cell cycle arrest in HEK293 cells assessed as accumulation at G2/M phase at 15 uM after 48 hrs by propidium iodide staining based flow cytometry (reference value: 2.63 +/- 0.7%). The format is functional, Homo sapiens.
Series [3] relates to HEK293. In words: Induction of cell cycle arrest in HEK293 cells assessed as accumulation at S phase at 20 uM after 48 hrs by propidium iodide staining based flow cytometry (reference value: 19.9 +/- 0.5%). The format is functional, Homo sapiens. (In flow cytometry, cells or beads pass a laser one at a time.)
The subject of series [4] is HEK293. The series can be described thus: Increase in Bax expression in p53 deficient HEK293 cells at LC50 level after 48 hrs by Western blot method. It counts as functional, cell-based. To be noted: Homo sapiens. For orientation: In western blotting, separated proteins are transferred to a membrane and probed.
Series [5] has as its system HEK293. In words: Induction of cell cycle arrest in HEK293 cells assessed as accumulation at S phase at 5 uM after 48 hrs by propidium iodide staining based flow cytometry (reference value: 19.9 +/- 0.5%). It counts as functional, Homo sapiens.
For series [6], the system named is HEK293. The series can be described thus: Increase in p53 expression in HEK293 cells at LC50 level after 48 hrs by Western blot method. The format is functional, cell-based. To be noted: Homo sapiens.
A short description of series [7]: Drug hydrolysis in pH 7.4 PBS buffer assessed as first order rate constant for andrographolide formation by HPLC method. The format is physicochemical. The procedure, abridged:
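Compound in PBS pH 7.4 without enzyme; unreacted parent quantified by HPLC at time intervals. Decay fitted to first-order rate equation to give rate constant and half-life.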

For series [8], the system named is HEK293. The series can be described thus: Induction of cell cycle arrest in HEK293 cells assessed as accumulation at G1 phase at 10 uM after 48 hrs by propidium iodide staining based flow cytometry (reference value: 53.21 +/- 0.8%). The format is functional, Homo sapiens.
Series [9] has as its system HEK293. The series can be described thus: Increase in PARP cleavage in HEK293 cells at LC50 level after 48 hrs by Western blot method. The format is functional, cell-based. To be noted: Homo sapiens.
For series [10], the system named is HEK293. The series can be described thus: Induction of apoptosis in HEK293 cells at 15 uM after 48 hrs by propidium iodide staining based flow cytometry (reference value: 24.26 +/- 0.8%). The format is functional, Homo sapiens.
A further series deals with Vero. The series can be described thus: Cytotoxicity against african green monkey Vero cells after 48 hrs by MTT assay. The format is cell-based. To be noted: chlorocebus sabaeus. The procedure, abridged:
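Cells seeded at 10,000 per well and exposed to increasing compound concentrations for 48 h. After a PBS wash, MTT (2.5 mg/mL) was added for 6 h at 37 °C, then detergent (10% NP-40, 4 mM HCl), and absorbance was read at 570 nm. LC50 is the concentration causing 50% cell death. Values are means of three independent experiments.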
(Tetrazolium dyes change colour on reduction, which living cells bring about.)

Series [11] has as its system HEK293. The series can be described thus: Increase in caspase-3 expression in HEK293 cells at LC50 level after 48 hrs by immunocytochemistry. To be noted: Homo sapiens. It counts as functional, cell-based.

Activity calls are given as the source filed them. The rule behind the calls is not given here.

For orientation: LC50 means the concentration lethal to half of the exposed cells or organisms.

Consider `C=C1CC[C@@H]2[C@](C)(CO)[C@H](O)CC[C@@]2(C)[C@@H]1C/C=C1/C(=O)OC[C@H]1OC(=O)CI`, for which the result (in [1]; in the series with HEK293 [6]; in the series with HEK293 [9]; in the series on HEK293 [11]) was Active. Also, the Activity with HEK293 [2] is 1.28%; in the series with HEK293 [3], 1.66%; in the series on HEK293 [5], 9.21%; in the series with HEK293 [8], 15.6%; with HEK293 [10], 78.5%. Further, the result in the series on HEK293 [4] was inactive. Further, in series [7], the K worked out at 0.02 min⁻¹. Also, the LC50 in the series with Vero is 45 µM.
